Laboratory results reported in ChEMBL document CHEMBL4627393, “Discovery of Potent, Selective, and State-Dependent NaV1.7 Inhibitors with Robust Oral Efficacy in Pain Models: Structure-Activity Relationship and Optimization of Chroman and Indane Aryl Sulfonamides” (J Med Chem, 2020).

Tests used:
[1] = Metabolic stability in mouse liver microsomes assessed as metabolic rate at 1 uM preincubated for 5 mins followed by NADPH addition and measured up to 30 mins by LC/MS-MS analysis; format: ADME, Microsome; conditions: 0.5 h
[2] = Clearance in BALB/c mouse at 1 mg/kg, iv measured upto 24 hrs by LC/MS-MS analysis; format: ADME, organism-based; conditions: in vivo
[3] = AUClast in Sprague-Dawley rat at 10 mg/kg, po measured upto 24 hrs by LC/MS-MS analysis; format: ADME, organism-based; parameters: time < 24 hr, dose 10 mg/kg, route oral; conditions: in vivo
[4] = Cmax in BALB/c mouse at 1 mg/kg, iv measured upto 24 hrs by LC/MS-MS analysis; format: ADME, organism-based; parameters: dose 1 mg/kg, route intravenous; conditions: in vivo
[5] = Apparent permeability across apical to basolateral side in human Caco2 cells; format: ADME, cell-based; conditions: Caco-2
[6] = AUClast in Sprague-Dawley rat at 1 mg/kg, iv measured upto 24 hrs by LC/MS-MS analysis; format: ADME, organism-based; parameters: dose 1 mg/kg, time < 24 hr, route intravenous; conditions: in vivo
[7] = Cmax in Sprague-Dawley rat at 1 mg/kg, iv measured upto 24 hrs by LC/MS-MS analysis; format: ADME, organism-based; parameters: dose 1 mg/kg, route intravenous; conditions: in vivo
[8] = AUClast in Beagle dog at 1 mg/kg, iv administered as infusion for 15 mins by LC/MS-MS analysis; format: ADME, organism-based, Canis lupus familiaris; parameters: dose 1 mg/kg, time 0 - last, route intravenous; conditions: in vivo
[9] = Clearance in Beagle dog at 1 mg/kg, iv administered as infusion for 15 mins by LC/MS-MS analysis; format: ADME, organism-based, Canis lupus familiaris; conditions: in vivo
[10] = Cmax in Sprague-Dawley rat at 10 mg/kg, po measured upto 24 hrs by LC/MS-MS analysis; format: ADME, organism-based; parameters: dose 10 mg/kg, route oral; conditions: in vivo
[11] = Metabolic stability in dog liver microsomes assessed as metabolic rate at 1 uM preincubated for 5 mins followed by NADPH addition and measured up to 30 mins by LC/MS-MS analysis; format: ADME, Canis lupus familiaris, Microsome; conditions: 0.5 h
[12] = Lipophilicity, log D of the compound; format: physicochemical; conditions: octanol/water
[13] = Half life in Beagle dog at 1 mg/kg, iv administered as infusion for 15 mins by LC/MS-MS analysis; format: ADME, organism-based, Canis lupus familiaris; conditions: in vivo
[14] = AUClast in BALB/c mouse at 10 mg/kg, po measured upto 24 hrs by LC/MS-MS analysis; format: ADME, organism-based; parameters: dose 10 mg/kg, time < 24 hr, route oral; conditions: in vivo
[15] = Metabolic stability in human liver microsomes assessed as metabolic rate at 1 uM preincubated for 5 mins followed by NADPH addition and measured up to 30 mins by LC/MS-MS analysis; format: ADME, Microsome; conditions: 0.5 h
[16] = Metabolic stability in monkey liver microsomes assessed as metabolic rate at 1 uM preincubated for 5 mins followed by NADPH addition and measured up to 30 mins by LC/MS-MS analysis; format: ADME, Macaca mulatta, Microsome; conditions: rhesus monkey, 0.5 h
[17] = Clearance in Sprague-Dawley rat at 1 mg/kg, iv measured upto 24 hrs by LC/MS-MS analysis; format: ADME, organism-based; conditions: in vivo
[18] = Cmax in Beagle dog at 1 mg/kg, iv administered as infusion for 15 mins by LC/MS-MS analysis; format: ADME, organism-based, Canis lupus familiaris; parameters: dose 1 mg/kg, route intravenous; conditions: in vivo
[19] = Half life in Sprague-Dawley rat at 1 mg/kg, iv measured upto 24 hrs by LC/MS-MS analysis; format: ADME, organism-based; conditions: in vivo
[20] = Half life in BALB/c mouse at 1 mg/kg, iv measured upto 24 hrs by LC/MS-MS analysis; format: ADME, organism-based; conditions: in vivo
[21] = Bioavailability in Beagle dog at 1 mg/kg, iv administered as infusion for 15 mins followed by compound washout and subsequent compound dosing at 5 mg/kg, po measured up to 24 hrs by LC/MS-MS analysis; format: ADME, organism-based, Canis lupus familiaris; conditions: in vivo
[22] = Apparent permeability across basolateral to apical side in human Caco2 cells; format: ADME, cell-based; conditions: Caco-2
[23] = Oral bioavailability in Sprague-Dawley rat at 10 mg/kg measured upto 24 hrs by LC/MS-MS analysis; format: ADME, organism-based; conditions: in vivo
How it was run: (§1)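 Pharmacokinetics were run with an IV dose of 1 mg/kg and a PO dose of 10 mg/kg. Parameters reported were AUClast, Cmax, CL, T1/2, Vss and %F.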

[24] = Cmax in Beagle dog at 1 mg/kg, iv administered as infusion for 15 mins followed by compound washout and subsequent compound dosing at 5 mg/kg, po measured up to 24 hrs by LC/MS-MS analysis; format: ADME, organism-based, Canis lupus familiaris; conditions: in vivo
[25] = Oral bioavailability in BALB/c mouse at 10 mg/kg measured upto 24 hrs by LC/MS-MS analysis; format: ADME, organism-based; conditions: in vivo; how it was run: as §1
[26] = Metabolic stability in rat liver microsomes assessed as metabolic rate at 1 uM preincubated for 5 mins followed by NADPH addition and measured up to 30 mins by LC/MS-MS analysis; format: ADME, Microsome; conditions: 0.5 h
[27] = AUClast in Beagle dog at 1 mg/kg, iv administered as infusion for 15 mins followed by compound washout and subsequent compound dosing at 5 mg/kg, po measured up to 24 hrs by LC/MS-MS analysis; format: ADME, organism-based, Canis lupus familiaris; conditions: in vivo
[28] = Volume of distribution at steady state in Beagle dog at 1 mg/kg, iv administered as infusion for 15 mins by LC/MS-MS analysis; format: ADME, organism-based, Canis lupus familiaris; conditions: in vivo, read-out: Vdss; how it was run: as §1
[29] = Cmax in BALB/c mouse at 10 mg/kg, po measured upto 24 hrs by LC/MS-MS analysis; format: ADME, organism-based; parameters: dose 10 mg/kg, route oral; conditions: in vivo
[30] = Volume of distribution at steady state in Sprague-Dawley rat at 1 mg/kg, iv measured upto 24 hrs by LC/MS-MS analysis; format: ADME, organism-based; conditions: in vivo, read-out: Vdss
[31] = AUClast in BALB/c mouse at 1 mg/kg, iv measured upto 24 hrs by LC/MS-MS analysis; format: ADME, organism-based; parameters: time < 24 hr, dose 1 mg/kg, route intravenous; conditions: in vivo
[32] = Volume of distribution at steady state in BALB/c mouse at 1 mg/kg, iv measured upto 24 hrs by LC/MS-MS analysis; format: ADME, organism-based; conditions: in vivo, read-out: Vdss; how it was run: as §1
[33] = Drug concentration in brain of formalin-induced C57BL/6 mouse model of nociceptive pain at 30 mg/kg, po administered 30 mins before formalin stimulation and measured after 40 mins

Row | Compound | Drug metabolism [1] | clearance [2] | Cmax [4] | logD [12] | AUC(0-t) at 24 h [14] | Drug metabolism [15] | half-life [20] | bioavailability [25] | Drug metabolism [26] | Cmax [29] | AUC(0-t) at 24 h [31] | Vd [32] | further results
1 | O=S(=O)(Nc1ncccn1)c1ccc2c(c1)OCC[C@@H]2c1ccc(C(F)(F)F)cc1-c1ccc(F)nc1 | 0 nmol/min/mg | 2.6 mL/min/kg | 2 µM | 2.8 | 171 µM·h | 0 nmol/min/mg | 3.2 h | > 100% | 0 nmol/min/mg | 17 µM | 12 µM·h | 0.8 L/kg | AUC(0-t) at 24 h [3]: 111 µM·h; Papp [5]: 41.8 ×10⁻⁶ cm/s; AUC(0-t) at 24 h [6]: 15 µM·h; Cmax [7]: 1.7 µM; AUC(0-t) at 0.25 h [8]: 70 µM·h; clearance [9]: 0.3 mL/min/kg; Cmax [10]: 6.6 µM; Drug metabolism [11]: 0.03 nmol/min/mg; half-life [13]: 24 h; Drug metabolism [16]: 0.01 nmol/min/mg; clearance [17]: 2 mL/min/kg; Cmax [18]: 5.7 µM; half-life [19]: 9.8 h; bioavailability [21]: 78%; Papp [22]: 33.4 ×10⁻⁶ cm/s; bioavailability [23]: 74%; Cmax [24]: 14 µM; AUC(0-t) [27]: 218 µM·h; Vd [28]: 0.5 L/kg; Vd [30]: 1.2 L/kg
2 | O=S(=O)(Nc1cccc(F)n1)c1ccc2c(c1)OCC[C@@H]2c1ccc(C(F)(F)F)cc1N1CCOCC1 |  |  |  | 4.1 |  |  |  |  |  |  |  |  | 
3 | Cc1ccc(-c2cc(C(F)(F)F)ccc2[C@H]2CCc3cc(S(=O)(=O)Nc4ncccn4)ccc32)cn1 |  |  |  | 2.8 |  |  |  |  |  |  |  |  | 
4 | Cc1ccc(-c2cc(C(F)(F)F)ccc2[C@H]2CCOc3cc(S(=O)(=O)Nc4ncccn4)ccc32)cn1 | 0.04 nmol/min/mg |  | 3 µM | 2.3 | 63 µM·h | 0 nmol/min/mg | 1.5 h | 83% | 0.02 nmol/min/mg | 18 µM | 7.6 µM·h | 0.6 L/kg | AUC(0-t) at 24 h [3]: 112 µM·h; Papp A→B [5]: 39.5 ×10⁻⁶ cm/s; AUC(0-t) at 24 h [6]: 5.5 µM·h; Cmax [7]: 2.6 µM; AUC(0-t) at 0.25 h [8]: 19 µM·h; Cmax [10]: 19 µM; Drug metabolism [11]: 0.02 nmol/min/mg; half-life [13]: 2.5 h; brain concentration at 40 min [33]: < 1 µM; Drug metabolism [16]: 0.02 nmol/min/mg; Cmax [18]: 6.5 µM; half-life [19]: 1.9 h; bioavailability [21]: 51%; Papp B→A [22]: 36.8 ×10⁻⁶ cm/s; bioavailability [23]: > 100%; Cmax [24]: 8.5 µM; AUC(0-t) [27]: 50 µM·h; Vd [28]: 0.4 L/kg; Vd [30]: 0.8 L/kg

More lines, main results first:

Row | Drug metabolism [1] | clearance [2] | Cmax [4] | logD [12] | AUC(0-t) at 24 h [14] | Drug metabolism [15] | half-life [20] | bioavailability [25] | Drug metabolism [26] | Cmax [29] | AUC(0-t) at 24 h [31] | Vd [32] | Compound | further results
5 | 0.02 nmol/min/mg | 37 mL/min/kg | 2.2 µM | 2.3 | 7.1 µM·h | 0.02 nmol/min/mg | 0.4 h | 79% | 0.02 nmol/min/mg | 3 µM | 0.9 µM·h | 1 L/kg | O=S(=O)(Nc1nccs1)c1ccc2c(c1)OCC[C@@H]2c1ccc(C(F)(F)F)cc1-n1ccnn1 | 
6 | 0.1 nmol/min/mg | 14 mL/min/kg | 1.3 µM | 2.2 | 15 µM·h | 0.05 nmol/min/mg | 2 h | 68% | 0.04 nmol/min/mg | 6 µM | 2.2 µM·h | 2.2 L/kg | Cn1nccc1-c1cc(C(F)(F)F)ccc1[C@H]1CCOc2cc(S(=O)(=O)Nc3nccs3)ccc21 | 
7 |  |  |  | 2 |  |  |  |  |  |  |  |  | O=S(=O)(Nc1ccncn1)c1ccc2c(c1)OCC[C@@H]2c1ccc(C(F)(F)F)cc1N1CCOCC1 | 
